Legend:
Onchocerca gutturosa [1] = test: Mean motility score for treated Onchocerca gutturosa involving LLCMK2 feeder cells at a concentration of 3.05*10e-9 M at 96 h; type: functional
How it was run: (§1)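 Single male O. gutturosa worms (obtained following abattoir slaughter) per well in Eagle's MEM with 10% heat-inactivated fetal calf serum, penicillin, streptomycin, amphotericin B and bicarbonate, over LLCMK2 feeder cells, 5% CO2 in air. Drug dissolved in DMSO; controls received matched DMSO ≤0.016%. Motility scored 0 (immotile) to 10 (maximum control activity) every 30 min to 4.5 h, then days 1, 2, 3, 4, 7.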

Onchocerca gutturosa [2] = test: Mean motility score for treated Onchocerca gutturosa involving LLCMK2 feeder cells at a concentration of 5*10e-5 M at 24 h; type: functional; how it was run: as §1
Onchocerca gutturosa [3] = test: Mean motility score for treated Onchocerca gutturosa involving LLCMK2 feeder cells at a concentration of 5*10e-5 M at 72 h; type: functional
How it was run: (§2)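 Single male O. gutturosa worms per well in Eagle's MEM with 10% heat-inactivated fetal calf serum, antibiotics and bicarbonate, over LLCMK2 feeder cells, 5% CO2 in air. Test chemical dissolved in DMSO and diluted into medium; control wells got matched DMSO not exceeding 0.016%. Motility scored 0 (immotile) to 10 (maximum control motility) every 30 min for 4.5 h, then at 1, 2, 3, 4 and 7 days.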

Onchocerca volvulus [4] = test: Mean motility score for treated Onchocerca volvulus excluding LLCMK2 feeder cells at a concentration of 3.1*10e-6 M at 48 h
Onchocerca gutturosa [5] = test: Mean motility score for treated Onchocerca gutturosa involving LLCMK2 feeder cells at a concentration of 3.05*10e-9 M at 3.5 h; type: functional; how it was run: as §1
Onchocerca volvulus [6] = test: Mean motility score for treated Onchocerca volvulus excluding LLCMK2 feeder cells at a concentration of 3.1*10e-6 M at 72 h
Onchocerca gutturosa [7] = test: Mean motility score for treated Onchocerca gutturosa involving LLCMK2 feeder cells at a concentration of 5*10e-5 M at 1 h; type: functional; how it was run: as §1
Onchocerca gutturosa [8] = test: Mean motility score for treated Onchocerca gutturosa involving LLCMK2 feeder cells at a concentration of 3.05*10e-9 M at 4 h; type: functional; how it was run: as §1
Onchocerca gutturosa [9] = test: Mean motility score for treated Onchocerca gutturosa involving LLCMK2 feeder cells at a concentration of 5*10e-5 M at 2.5 h; type: functional; how it was run: as §1
Onchocerca gutturosa [10] = test: Mean motility score for treated Onchocerca gutturosa involving LLCMK2 feeder cells at a concentration of 5*10e-5 M at 4.5 h; type: functional; how it was run: as §1
Onchocerca volvulus [11] = test: Mean motility score for treated Onchocerca volvulus excluding LLCMK2 feeder cells at a concentration of 5*10e-5 M at 0.5 h
Brugia pahangi = test: anti-filarial Activity was measured against Brugia pahangi in jirds at 25 mg/kg/day(5 days) dose; type: functional
How it was run: (§3)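 Jirds with established B. pahangi or A. viteae infections were given drug once daily for 5 days by subcutaneous injection, at the maximum tolerated dose and, where supply allowed, graded lower doses. Tolerance was first checked in noninfected jirds with a single 200 mg/kg oral or subcutaneous dose, watching 72 h for excessive weight loss or death. Macrofilarial suppression was the read-out.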

Onchocerca volvulus [12] = test: Mean motility score for treated Onchocerca volvulus excluding LLCMK2 feeder cells at a concentration of 3.1*10e-6 M at 0.5 h
Onchocerca gutturosa [13] = test: Mean motility score for treated Onchocerca gutturosa involving LLCMK2 feeder cells at a concentration of 5*10e-5 M at 96 h; type: functional; how it was run: as §2
Onchocerca gutturosa [14] = test: Mean motility score for treated Onchocerca gutturosa involving LLCMK2 feeder cells at a concentration of 5*10e-5 M at 2 h; type: functional; how it was run: as §1
Onchocerca volvulus [15] = test: Colorimetric quantification of male Onchocerca volvulus viability, expressed as % inhibition of formazan formation at 3.1*10e-6 M conc. by using tetrazolium Dye MTT assay; type: functional
How it was run: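 Male O. volvulus dissected from human nodules within 24 h (kept in medium on ice), cultured without feeder cells in medium with 10% serum; drug from DMSO stock. MTT after 96 h: single worm, 0.5 mg/mL MTT, 30 min at 36.5 °C, formazan dissolved in DMSO 1 h at room temperature, absorbance 490 nm against DMSO blank.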

Onchocerca gutturosa [16] = test: Mean motility score for treated Onchocerca gutturosa involving LLCMK2 feeder cells at a concentration of 3.05*10e-9 M at 72 h; type: functional; how it was run: as §1
Onchocerca volvulus [17] = test: Mean motility score for treated Onchocerca volvulus excluding LLCMK2 feeder cells at a concentration of 5*10e-5 M at 48 h
Onchocerca gutturosa [18] = test: Mean motility score for treated Onchocerca gutturosa involving LLCMK2 feeder cells at a concentration of 3.05*10e-9 M at 24 h; type: functional; how it was run: as §1
Onchocerca volvulus [19] = test: Mean motility score for treated Onchocerca volvulus excluding LLCMK2 feeder cells at a concentration of 3.1*10e-6 M at 96 h
Onchocerca volvulus [20] = test: Mean motility score for treated Onchocerca volvulus excluding LLCMK2 feeder cells at a concentration of 5*10e-5 M at 1 h
Onchocerca gutturosa [21] = test: Mean motility score for treated Onchocerca gutturosa involving LLCMK2 feeder cells at a concentration of 3.05*10e-9 M at 168 h; type: functional; how it was run: as §1
Onchocerca volvulus [22] = test: Mean motility score for treated Onchocerca volvulus excluding LLCMK2 feeder cells at a concentration of 5*10e-5 M at 24 h
Onchocerca gutturosa [23] = test: Colorimetric quantification of male Onchocerca gutturosa viability, expressed as % inhibition of formazan formation at 5*10e-5 M conc. by using tetrazolium Dye MTT assay; type: functional
How it was run: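 Single intact male O. gutturosa, cultured with LLCMK2 feeder cells in MEM + 10% heat-inactivated FCS (5% CO2), drug added from DMSO (≤0.016% DMSO in controls). MTT read after 168 h: worm in 0.5 mg/mL MTT, 30 min at 36.5 °C, formazan solubilized in DMSO 1 h at room temperature, absorbance 490 nm vs DMSO blank.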

Acanthocheilonema viteae = test: anti-filarial Activity was measured against Acanthocheilonema viteae in jirds at 12.5 mg/kg/day(5 days) dose; type: functional; how it was run: as §3
Onchocerca gutturosa [24] = test: Mean motility score for treated Onchocerca gutturosa involving LLCMK2 feeder cells at a concentration of 5*10e-5 M at 3.5 h; type: functional; how it was run: as §1
Onchocerca volvulus [25] = test: Mean motility score for treated Onchocerca volvulus excluding LLCMK2 feeder cells at a concentration of 3.1*10e-6 M at 2 h
Onchocerca gutturosa [26] = test: Mean motility score for treated Onchocerca gutturosa involving LLCMK2 feeder cells at a concentration of 5*10e-5 M at 4 h; type: functional; how it was run: as §1
Onchocerca gutturosa [27] = test: Mean motility score for treated Onchocerca gutturosa involving LLCMK2 feeder cells at a concentration of 5*10e-5 M at 1.5 h; type: functional; how it was run: as §1
Onchocerca volvulus [28] = test: Mean motility score for treated Onchocerca volvulus excluding LLCMK2 feeder cells at a concentration of 3.1*10e-6 M at 24 h

C/C(=N\NC(=S)N1CCCCCC1)c1ccccn1
Motility (Onchocerca gutturosa [1]): 5.5 | Motility (Onchocerca gutturosa [2]): 0 | Motility (Onchocerca gutturosa [3]): 0 | Motility (Onchocerca volvulus [4]): 0.6 | Motility (Onchocerca gutturosa [5]): 8.3 | Motility (Onchocerca volvulus [6]): 1 | Motility (Onchocerca gutturosa [7]): 4.8 | Motility (Onchocerca gutturosa [8]): 7.8 | Motility (Onchocerca gutturosa [9]): 3.8 | Motility (Onchocerca gutturosa [10]): 1.8 | Motility (Onchocerca volvulus [11]): 8 | Suppression (Brugia pahangi): 84% | Motility (Onchocerca volvulus [12]): 6.6 | Motility (Onchocerca gutturosa [13]): 0 | Motility (Onchocerca gutturosa [14]): 4.8 | Inhibition (Onchocerca volvulus [15]): 39.6% | Motility (Onchocerca gutturosa [16]): 6 | Motility (Onchocerca volvulus [17]): 1 | Motility (Onchocerca gutturosa [18]): 9.3 | Motility (Onchocerca volvulus [19]): 0 | Motility (Onchocerca volvulus [20]): 8.4 | Motility (Onchocerca gutturosa [21]): 3.5 | Motility (Onchocerca volvulus [22]): 1.6 | Inhibition (Onchocerca gutturosa [23]): 90.3% | Suppression (Acanthocheilonema viteae): -16% | Motility (Onchocerca gutturosa [24]): 2.3 | Motility (Onchocerca volvulus [25]): 6.6 | Motility (Onchocerca gutturosa [26]): 1.5 | Motility (Onchocerca gutturosa [27]): 4.8 | Motility (Onchocerca volvulus [28]): 3.4

C/C(=N\NC(S)=Nc1ccccc1N)c1ccccn1
Motility (Onchocerca gutturosa [1]): 6.8 | Motility (Onchocerca gutturosa [2]): 9.5 | Motility (Onchocerca gutturosa [3]): 1.6 | Motility (Onchocerca volvulus [4]): 2 | Motility (Onchocerca gutturosa [5]): 7.3 | Motility (Onchocerca volvulus [6]): 1.2 | Motility (Onchocerca gutturosa [7]): 10 | Motility (Onchocerca gutturosa [8]): 5.8 | Motility (Onchocerca gutturosa [9]): 9.5 | Motility (Onchocerca gutturosa [10]): 9.5 | Motility (Onchocerca volvulus [11]): 5 | Suppression (Brugia pahangi): 100% | Motility (Onchocerca volvulus [12]): 8 | Motility (Onchocerca gutturosa [13]): 1.5 | Motility (Onchocerca gutturosa [14]): 8.5 | Inhibition (Onchocerca volvulus [15]): 65.3% | Motility (Onchocerca gutturosa [16]): 7.5 | Motility (Onchocerca volvulus [17]): 3.6 | Motility (Onchocerca gutturosa [18]): 7.3 | Motility (Onchocerca volvulus [19]): 0.4 | Motility (Onchocerca volvulus [20]): 5 | Motility (Onchocerca gutturosa [21]): 4.5 | Motility (Onchocerca volvulus [22]): 4.4 | Inhibition (Onchocerca gutturosa [23]): 72.9% | Suppression (Acanthocheilonema viteae): 28% | Motility (Onchocerca gutturosa [24]): 9.5 | Motility (Onchocerca volvulus [25]): 6 | Motility (Onchocerca gutturosa [26]): 9.5 | Motility (Onchocerca gutturosa [27]): 9.5 | Motility (Onchocerca volvulus [28]): 1.6

Source: ChEMBL document CHEMBL1125672, “2-acetylpyridine thiosemicarbazones. 13. Derivatives with antifilarial activity” (1991)
